According to ChEMBL document CHEMBL4477178, “Biflorin, Isolated from the Flower Buds of Syzygium aromaticum L., Suppresses LPS-Induced Inflammatory Mediators via STAT1 Inactivation in Macrophages and Protects Mice from Endotoxin Shock” (J Nat Prod, 2016):
The source made the active and inactive calls. No cut-off for these calls is given here.

Columns and labels:
RAW264.7 [1] = experiment: Antiinflammatory activity in mouse RAW264.7 cells assessed as inhibition of LPS-induced TNF-alpha mRNA expression at 60 uM after 2 to 12 hrs by qRT-PCR method; format: functional, cell-based
Method in brief: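 RAW 264.7 stimulated with LPS 10 ng/mL with or without 60 μM for 2, 4, 6 and 12 h. Total RNA (1 μg) reverse-transcribed with MuLV RT and random primer; SYBR green real-time qPCR with gene-specific primers, triplicate Ct normalized to β-actin. Mean ± SD, three independent experiments.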

RAW264.7 [2] = experiment: Antiinflammatory activity in mouse RAW264.7 cells assessed as inhibition of LPS-induced IL-6 production at 60 uM preincubated for 1 hr followed by LPS challenge for 24 hrs by ELISA method; format: functional
Method in brief: (§1)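 RAW 264.7 cells in DMEM with 10% FBS, plated at 2 × 10^5 cells/mL and incubated overnight. Pretreated with compound (15, 30 or 60 μM) for 1 h, then LPS 10 ng/mL for 24 h. PGE2 measured by competitive colorimetric ELISA, TNF-α and IL-6 by ELISA, in diluted medium. NS-398 3 μM as positive control for PGE2. Mean ± SD, three independent experiments; IC50 given for PGE2.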

Peritoneal macrophage = experiment: Antiinflammatory activity in C57BL/6 mouse peritoneal macrophages assessed as inhibition of LPS-induced nitric oxide production at 60 uM preincubated for 1 hr followed by LPS challenge for 48 hrs by Griess assay; format: functional; details: C57BL/6, Peritoneal macrophage
Method in brief: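 Thioglycolate-elicited C57BL/6 mouse peritoneal macrophages, plated at 5 × 10^5 cells/mL and incubated overnight. Compound given at 15, 30 or 60 μM for 1 h, then LPS 10 μg/mL. Medium mixed 1:1 with Griess reagent for 10 min at room temperature, absorbance read at 540 nm, nitrite quantified against a NaNO2 standard. L-NIL 20 μM as positive control; three independent experiments.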

RAW264.7 [3] = experiment: Antiinflammatory activity in mouse RAW264.7 cells assessed as inhibition of LPS-induced PGE2 production preincubated for 1 hr followed by LPS challenge for 24 hrs by ELISA method; format: functional, cell-based; method in brief: as §1
RAW264.7 [4] = experiment: Antiinflammatory activity in mouse RAW264.7 cell lysate assessed as inhibition of LPS-induced iNOS expression preincubated for 1 hr followed by LPS challenge for 24 hrs by Western blot analysis; format: functional, cell-based
Method in brief: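 RAW 264.7 (DMEM, 10% FBS, 37 °C, 5% CO2) pretreated 1 h at 15, 30 or 60 μM, then LPS 10 ng/mL for 24 h. Lysates run on 10–12% SDS-PAGE, blotted to PVDF, probed with iNOS or COX-2 antibody (1:1000, overnight 4 °C), HRP secondary, ECL; densitometry vs β-actin. Mean ± SD of three independent experiments.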

RAW264.7 [5] = experiment: Antiinflammatory activity in mouse RAW264.7 cells assessed as inhibition of LPS-induced iNOS promoter activity at 60 uM preincubated for 1 hr followed by LPS challenge for 6 to 12 hrs by reporter gene assay; format: functional, cell-based
Method in brief: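 RAW 264.7 transiently cotransfected with promoter-luciferase construct (pGL3-iNOS, pGL3-COX-2 or pTNF-α-luc) plus phRL-TK internal control; 6 h after transfection pretreated 1 h with 60 μM, then LPS 10 ng/mL for 6 or 12 h. Cells washed in cold PBS, lysed, luciferase read. Mean ± SD, three independent experiments.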

[6] = Cytotoxicity against C57BL/6 mouse peritoneal macrophages assessed as cell viability at 60 uM after 24 hrs by MTT assay; format: cell-based, Peritoneal macrophage; details: read-out: Activity
Method in brief: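 Peritoneal macrophages from thioglycolate-elicited C57BL/6 male mice (harvested by lavage after 4 days, cultured in DMEM/10% FBS) exposed 24 h up to 60 μM; viability by MTT assay.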

[7] = biological target: Signal transducer and activator of transcription 3 (Mus musculus) (UniProt P42227); experiment: Inhibition of LPS-induced STAT3 phosphorylation at Y705 in C57BL/6 mouse peritoneal macrophages at 15 to 60 uM preincubated for 1 hr followed by LPS challenge for 60 mins by Western blot analysis
Method in brief: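 Thioglycolate-elicited C57BL/6 peritoneal macrophages pretreated 1 h at 15, 30 or 60 μM, then LPS 10 μg/mL: 120 min for p-STAT1 Y701, 30 min for p-STAT1 S727, 60 min for p-STAT3 Y705. Western blot with phospho-specific and total STAT antibodies, β-actin control; three independent experiments.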

Mus musculus [8] = experiment: Inhibition of LPS-induced COX-2 mRNA expression in C57BL/6 mouse liver at 10 mg/kg, ip pretreated for 1 hr followed by LPS challenge for 6 hrs by qRT-PCR method; format: functional, organism-based
Method in brief: (§2)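 Male C57BL/6 mice given 10 mg/kg i.p. or vehicle 1 h before LPS (Salmonella enterica, 25 mg/kg i.p.); liver collected 6 h after LPS, frozen at −80 °C. Liver mRNA by SYBR qRT-PCR normalized to β-actin; protein by Western blot for p-STAT1 (Y701, S727). Eight mice per group; mean ± SD.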

Mus musculus [9] = experiment: In vivo inhibition of LPS-induced STAT1 phosphorylation at Y701 in C57BL/6 mouse liver at 10 mg/kg, ip pretreated for 1 hr followed by LPS challenge for 6 hrs by Western blot analysis; format: functional, organism-based; method in brief: as §2
Mus musculus [10] = experiment: Protection against LPS-induced mortality in C57BL/6 mouse assessed as lethality level at 5 to 10 mg/kg, ip pretreated for 1 hr followed by LPS challenge measured every 12 hrs for 96 hrs post challenge; format: functional
Method in brief: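 Male C57BL/6 mice (6 weeks) given compound i.p. (5 or 10 mg/kg) or vehicle 1 h before i.p. LPS (Salmonella enterica, 25 mg/kg). Water only for 12 h beforehand. Survival checked every 12 h for 96 h; n = 5 per group.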

Rattus norvegicus [11] = experiment: Antiinflammatory activity in Sprague-Dawley rat assessed as reduction in carrageenan induced paw edema at 5 mg/kg, ip administered 1 hr before carrageenan challenge measured at 3 hrs post challenge relative to control; format: functional
Method in brief: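 SD rats given compound i.p. (5, 10 or 15 mg/kg) 1 h before subplantar injection of 1% carrageenan in saline (0.1 mL) into the right hind paw. Paw volume measured by plethysmometer at 1, 3 and 5 h. Edema compared with the carrageenan-only group; seven rats per group.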

Rattus norvegicus [12] = experiment: Antiinflammatory activity in Sprague-Dawley rat assessed as inhibition of croton oil-induced ear edema at 10 mg/kg, ip administered 1 hr before croton oil challenge measured after 3 hrs by hematoxylin and eosin staining based assay; format: functional, organism-based
Method in brief: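 SD male rats dosed i.p. (10 mg/kg) 1 h before topical croton oil (5% in acetone) on inner right ear; left ear got acetone only. At 3 h rats sacrificed, 6 mm ear punches taken, fixed in 4% paraformaldehyde overnight, paraffin-embedded, H&E-stained for edema and inflammatory cell infiltrate; seven animals per group.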

Sequence of Signal transducer and activator of transcription 3 (Mus musculus) (P42227 whole entry): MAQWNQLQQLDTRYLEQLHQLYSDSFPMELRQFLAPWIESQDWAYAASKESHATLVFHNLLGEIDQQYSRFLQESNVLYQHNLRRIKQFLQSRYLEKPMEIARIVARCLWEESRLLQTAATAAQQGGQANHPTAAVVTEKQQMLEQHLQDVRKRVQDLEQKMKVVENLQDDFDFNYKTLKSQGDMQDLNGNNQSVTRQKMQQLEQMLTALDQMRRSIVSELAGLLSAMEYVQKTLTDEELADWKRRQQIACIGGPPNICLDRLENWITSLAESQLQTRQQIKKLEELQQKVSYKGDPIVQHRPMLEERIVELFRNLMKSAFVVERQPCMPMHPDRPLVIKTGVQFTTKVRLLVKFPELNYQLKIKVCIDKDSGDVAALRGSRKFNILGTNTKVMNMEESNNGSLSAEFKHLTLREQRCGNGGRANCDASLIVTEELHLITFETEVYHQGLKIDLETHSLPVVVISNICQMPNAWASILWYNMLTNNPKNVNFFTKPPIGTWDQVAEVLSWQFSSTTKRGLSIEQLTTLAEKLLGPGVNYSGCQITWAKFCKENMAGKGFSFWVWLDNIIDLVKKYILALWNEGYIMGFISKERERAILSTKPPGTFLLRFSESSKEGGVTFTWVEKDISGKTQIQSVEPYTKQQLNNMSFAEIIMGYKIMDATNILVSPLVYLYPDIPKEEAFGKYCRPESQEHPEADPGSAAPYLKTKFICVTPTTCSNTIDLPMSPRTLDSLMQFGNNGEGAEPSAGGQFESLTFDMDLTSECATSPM

## Cc1cc(=O)c2c(O)c([C@@H]3O[C@H](CO)[C@@H](O)[C@H](O)[C@H]3O)c(O)cc2o1 [BIFLORIN]
RAW264.7 [1]
  inhibition: Active
RAW264.7 [2]
  inhibition at 60 µM: 51.3%
Peritoneal macrophage
  inhibition at 60 µM: 55.9%
RAW264.7 [3]
  IC50: 37.1 µM
RAW264.7 [4]
  inhibition: Dose-dependent effect
RAW264.7 [5]
  inhibition: Active
[6]
  viability at 24 h, 60 µM: 90.4%
[7]
  inhibition: Active
Mus musculus [8]
  inhibition: Active
Mus musculus [9]
  inhibition: Active
Mus musculus [10]
  mortality: 40 - 60%
Rattus norvegicus [11]
  inhibition in vivo at 5 mg/kg: 26%
Rattus norvegicus [12]
  inhibition: Active
